Data as given in publication PMC5035790 (Annals of Oncology, 2016).

Tested on: patients with advanced solid tumors or non-Hodgkin's lymphoma
Test: Phase I dose-escalation study: safety, tolerability, MTD, adverse events
Assay type: in vivo, human
Summary of the method: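 Adults with advanced solid tumours (plus NHL and type 2 diabetic expansion cohorts) received a 1-h IV infusion on days 1, 8 and 15 of 28-day cycles over 0.1–1.2 mg/kg. Accelerated titration escalated the dose by 100% per cohort. MTD was the highest dose given to six patients with ≤1 DLT. Fasting was 8 h pre- and 3 h post-start on cycle 1 day 1. AEs were assessed at planned times each cycle and at follow-up.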

In the case of COc1c(OCCCN2CCOCC2)ccc2c1N=C(NC(=O)c1cnc(N)nc1)N1CCN=C21 [copanlisib, Copanlisib], the “dose-limiting toxicities (DLTs)” value (0.8 mg/kg dose-escalation cohort) is reported as “no DLTs”, the “dose modifications caused by drug-related AEs” value (14 of 57 patients) is reported as 25% and the “Any drug-related AE” value (NHL expansion, 0.8 mg/kg, n=9) is reported as 8 (89) n (%). For the same molecule, the “Drug-related AEs of grade 3” value (NHL expansion, 0.8 mg/kg, n=9) was 5 (56) n (%), the “Drug-related AEs of grade 4” value (NHL expansion, 0.8 mg/kg, n=9) was 1 (11) n (%) and the “Drug-related diarrhea, all grades” value (NHL expansion, 0.8 mg/kg, n=9) was 3 (33) n (%). The “Drug-related diarrhea, grade 3” value (NHL expansion, 0.8 mg/kg, n=9) was 0 n (%), the “Drug-related fatigue, all grades” value (NHL expansion, 0.8 mg/kg, n=9) was 3 (33) n (%) and the “Drug-related fatigue, grade 3” value (NHL expansion, 0.8 mg/kg, n=9) was 0 n (%). The “Drug-related hyperglycemia, all grades” value (NHL expansion, 0.8 mg/kg, n=9) was 8 (89) n (%), the “Drug-related hyperglycemia, grade 3” value (NHL expansion, 0.8 mg/kg, n=9) was 3 (33) n (%) and the “Drug-related hypertension, all grades” value (NHL expansion, 0.8 mg/kg, n=9) was 3 (33) n (%). The “Drug-related hypertension, grade 3” value (NHL expansion, 0.8 mg/kg, n=9) was 3 (33) n (%), the “Drug-related nausea, all grades” value (NHL expansion, 0.8 mg/kg, n=9) was 7 (78) n (%) and the “Drug-related nausea, grade 3” value (NHL expansion, 0.8 mg/kg, n=9) was 0 n (%). The “Drug-related oral cavity mucositis, all grades” value (NHL expansion, 0.8 mg/kg, n=9) was 3 (33) n (%), the “Drug-related oral cavity mucositis, grade 3” value (NHL expansion, 0.8 mg/kg, n=9) was 0 n (%) and the “Drug-related rash/desquamation, all grades” value (NHL expansion, 0.8 mg/kg, n=9) was 2 (22) n (%). For the same molecule, the “Drug-related rash/desquamation, grade 3” value (NHL expansion, 0.8 mg/kg, n=9) was 1 (11) n (%), the “Drug-related vomiting, all grades” value (NHL expansion, 0.8 mg/kg, n=9) was 1 (11) n (%) and the “Drug-related vomiting, grade 3” value (NHL expansion, 0.8 mg/kg, n=9) was 0 n (%). The “Drug-related hyperglycemia, all grades” value (all patients, n=57, text) was 63%, the “Drug-related hypertension, all grades” value (all patients, n=57, text) was 21% and the “Drug-related hypertension, grade 3” value (all patients, n=57, text) was 14%. For the same molecule, the “diarrhea, all-grade” value (all patients, n=57, text) was 16%, the “diarrhea, grade ≥3” value (all patients, n=57, text) was 2% and the “drug-related rash, grade 3” value (all patients, n=57, text) was 7%. The “Drug-related nausea, all grades” value (all patients, n=57, text, all events grade ≤2) was 37%, the “Any drug-related AE” value (cohort 1, 0.1 mg/kg, n=1) was 1 (100) n (%) and the “Drug-related AEs of grade 3” value (cohort 1, 0.1 mg/kg, n=1) was 0 n (%). For the same molecule, the “Drug-related AEs of grade 4” value (cohort 1, 0.1 mg/kg, n=1) was 0 n (%), the “Drug-related diarrhea, all grades” value (cohort 1, 0.1 mg/kg, n=1) was 0 n (%) and the “Drug-related diarrhea, grade 3” value (cohort 1, 0.1 mg/kg, n=1) was 0 n (%). The “Drug-related fatigue, all grades” value (cohort 1, 0.1 mg/kg, n=1) was 0 n (%), the “Drug-related fatigue, grade 3” value (cohort 1, 0.1 mg/kg, n=1) was 0 n (%) and the “Drug-related hyperglycemia, all grades” value (cohort 1, 0.1 mg/kg, n=1) was 0 n (%). The “Drug-related hyperglycemia, grade 3” value (cohort 1, 0.1 mg/kg, n=1) was 0 n (%), the “Drug-related hypertension, all grades” value (cohort 1, 0.1 mg/kg, n=1) was 0 n (%) and the “Drug-related hypertension, grade 3” value (cohort 1, 0.1 mg/kg, n=1) was 0 n (%). For the same molecule, the “Drug-related nausea, all grades” value (cohort 1, 0.1 mg/kg, n=1) was 0 n (%), the “Drug-related nausea, grade 3” value (cohort 1, 0.1 mg/kg, n=1) was 0 n (%) and the “Drug-related oral cavity mucositis, all grades” value (cohort 1, 0.1 mg/kg, n=1) was 0 n (%). The “Drug-related oral cavity mucositis, grade 3” value (cohort 1, 0.1 mg/kg, n=1) was 0 n (%), the “Drug-related rash/desquamation, all grades” value (cohort 1, 0.1 mg/kg, n=1) was 0 n (%) and the “Drug-related rash/desquamation, grade 3” value (cohort 1, 0.1 mg/kg, n=1) was 0 n (%). For the same molecule, the “Drug-related vomiting, all grades” value (cohort 1, 0.1 mg/kg, n=1) was 0 n (%), the “Drug-related vomiting, grade 3” value (cohort 1, 0.1 mg/kg, n=1) was 0 n (%) and the “Any drug-related AE” value (cohort 2, 0.2 mg/kg, n=3) was 3 (100) n (%). For the same molecule, the “Drug-related AEs of grade 3” value (cohort 2, 0.2 mg/kg, n=3) was 2 (67) n (%), the “Drug-related AEs of grade 4” value (cohort 2, 0.2 mg/kg, n=3) was 0 n (%) and the “Drug-related diarrhea, all grades” value (cohort 2, 0.2 mg/kg, n=3) was 2 (67) n (%). The “Drug-related diarrhea, grade 3” value (cohort 2, 0.2 mg/kg, n=3) was 1 (33) n (%), the “Drug-related fatigue, all grades” value (cohort 2, 0.2 mg/kg, n=3) was 1 (33) n (%) and the “Drug-related fatigue, grade 3” value (cohort 2, 0.2 mg/kg, n=3) was 0 n (%). The “Drug-related hyperglycemia, all grades” value (cohort 2, 0.2 mg/kg, n=3) was 1 (33) n (%), the “Drug-related hyperglycemia, grade 3” value (cohort 2, 0.2 mg/kg, n=3) was 0 n (%) and the “Drug-related hypertension, all grades” value (cohort 2, 0.2 mg/kg, n=3) was 0 n (%). For the same molecule, the “Drug-related hypertension, grade 3” value (cohort 2, 0.2 mg/kg, n=3) was 0 n (%), the “Drug-related nausea, all grades” value (cohort 2, 0.2 mg/kg, n=3) was 3 (100) n (%) and the “Drug-related nausea, grade 3” value (cohort 2, 0.2 mg/kg, n=3) was 0 n (%). The “Drug-related oral cavity mucositis, all grades” value (cohort 2, 0.2 mg/kg, n=3) was 1 (33) n (%), the “Drug-related oral cavity mucositis, grade 3” value (cohort 2, 0.2 mg/kg, n=3) was 0 n (%) and the “Drug-related rash/desquamation, all grades” value (cohort 2, 0.2 mg/kg, n=3) was 0 n (%). The “Drug-related rash/desquamation, grade 3” value (cohort 2, 0.2 mg/kg, n=3) was 0 n (%), the “Drug-related vomiting, all grades” value (cohort 2, 0.2 mg/kg, n=3) was 1 (33) n (%) and the “Drug-related vomiting, grade 3” value (cohort 2, 0.2 mg/kg, n=3) was 0 n (%). The “Any drug-related AE” value (cohort 3, 0.4 mg/kg, n=3) was 2 (67) n (%), the “Drug-related AEs of grade 3” value (cohort 3, 0.4 mg/kg, n=3) was 1 (33) n (%) and the “Drug-related AEs of grade 4” value (cohort 3, 0.4 mg/kg, n=3) was 0 n (%). For the same molecule, the “Drug-related diarrhea, all grades” value (cohort 3, 0.4 mg/kg, n=3) was 0 n (%), the “Drug-related diarrhea, grade 3” value (cohort 3, 0.4 mg/kg, n=3) was 0 n (%) and the “Drug-related fatigue, all grades” value (cohort 3, 0.4 mg/kg, n=3) was 0 n (%). The “Drug-related fatigue, grade 3” value (cohort 3, 0.4 mg/kg, n=3) was 0 n (%), the “Drug-related hyperglycemia, all grades” value (cohort 3, 0.4 mg/kg, n=3) was 1 (33) n (%) and the “Drug-related hyperglycemia, grade 3” value (cohort 3, 0.4 mg/kg, n=3) was 0 n (%). The “Drug-related hypertension, all grades” value (cohort 3, 0.4 mg/kg, n=3) was 1 (33) n (%), the “Drug-related hypertension, grade 3” value (cohort 3, 0.4 mg/kg, n=3) was 1 (33) n (%) and the “Drug-related nausea, all grades” value (cohort 3, 0.4 mg/kg, n=3) was 0 n (%). The “Drug-related nausea, grade 3” value (cohort 3, 0.4 mg/kg, n=3) was 0 n (%), the “Drug-related oral cavity mucositis, all grades” value (cohort 3, 0.4 mg/kg, n=3) was 0 n (%) and the “Drug-related oral cavity mucositis, grade 3” value (cohort 3, 0.4 mg/kg, n=3) was 0 n (%). For the same molecule, the “Drug-related rash/desquamation, all grades” value (cohort 3, 0.4 mg/kg, n=3) was 0 n (%), the “Drug-related rash/desquamation, grade 3” value (cohort 3, 0.4 mg/kg, n=3) was 0 n (%) and the “Drug-related vomiting, all grades” value (cohort 3, 0.4 mg/kg, n=3) was 0 n (%). For the same molecule, the “Drug-related vomiting, grade 3” value (cohort 3, 0.4 mg/kg, n=3) was 0 n (%), the “Any drug-related AE” value (cohort 4, 0.8 mg/kg, n=7) was 7 (100) n (%) and the “Drug-related AEs of grade 3” value (cohort 4, 0.8 mg/kg, n=7) was 4 (57) n (%). For the same molecule, the “Drug-related AEs of grade 4” value (cohort 4, 0.8 mg/kg, n=7) was 0 n (%), the “Drug-related diarrhea, all grades” value (cohort 4, 0.8 mg/kg, n=7) was 1 (14) n (%) and the “Drug-related diarrhea, grade 3” value (cohort 4, 0.8 mg/kg, n=7) was 0 n (%). For the same molecule, the “Drug-related fatigue, all grades” value (cohort 4, 0.8 mg/kg, n=7) was 0 n (%), the “Drug-related fatigue, grade 3” value (cohort 4, 0.8 mg/kg, n=7) was 0 n (%) and the “Drug-related hyperglycemia, all grades” value (cohort 4, 0.8 mg/kg, n=7) was 7 (100) n (%).
